As usually defined, the GI50 is the concentration giving 50% growth inhibition.

Active and inactive are the calls of the source.

Data set [1] concerns the target DNA (cytosine-5)-methyltransferase 1 (Homo sapiens) (UniProt P26358). Description: Binding affinity to DNMT1 in human MCF7 cells at 10 uM preincubated for 1 hr post RG108, 1149 and (S)-Methyl 2-(2,5-dioxo-2,5-dihydro-1H-pyrrol-1-yl)-3-(4-(5-phenyl-2H-tetrazol-2-yl)phenyl)propanoate treatment followed by clicked with TER-Biotin-N3 for 2 hrs and pull down by Western blot analysis. The format is cell-based. An outline of the steps: (§1)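 Freshly prepared MCF-7 lysate (100 µg) labelled with 10 µM alkyne probe for 1 h at room temperature, then CuAAC click for 2 h. TER-PEG-N3 was used for in-gel fluorescence scanning, and TER-Biotin-N3 for pull-down followed by western blot against DNMT1. DMSO-treated cells served as the negative control.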
For orientation: Immunoblotting shows a protein as a band on a membrane.

A short description of data set [2]: Drug uptake in nucleus of human MCF7 cells at 5 uM preincubated for 30 hrs post RG108, 1149 and (S)-Methyl 2-(2,5-dioxo-2,5-dihydro-1H-pyrrol-1-yl)-3-(4-(5-phenyl-2H-tetrazol-2-yl)phenyl)propanoate treatment followed by clicked with TER-PEG-N3 measured after 2 hrs by Hoechst 33342 staining-based immunofluorescence assay. The settings on record: mcf7, 2 h, in the assay text read “30 min” for “30 hrs”. Type of data set: ADME, cell-based. An outline of the steps: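 MCF-7 cells incubated with 5 µM alkyne probe for 30 min in the incubator, fixed with 3.7% formaldehyde, permeabilised with 0.1% Triton X-100 and clicked with TER-PEG-N3. Anti-DNMT1 immunofluorescence and Hoechst nuclear staining followed. Localisation was read by fluorescence microscopy, with DMSO-only cells as control.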

Data set [3] relates to MCF7. Description: Cytotoxicity against human MCF7 cells after 72 hrs by XTT assay. The settings on record: for GI50: MCF7, 72 h. Type of data set: functional. An outline of the steps:
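MCF-7 breast cancer cells exposed to a range of compound concentrations, and growth read by XTT anti-proliferation assay. GI50 is defined as the concentration giving 50% growth inhibition, taken from dose–response plots.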
(Formazan colour is commonly taken as a measure of viable cells.)

Data set [4] deals with MCF7. Description: Induction of apoptosis in human MCF7 cells assessed as apoptotic cells at 10 uM after 6 hrs by FITC-Annexin V/propidium iodide staining-based FACS analysis relative to control. The format is functional. An outline of the steps:
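Live MCF-7 cells treated with inhibitors at 10 µM, then stained with FITC Annexin V (apoptosis) and propidium iodide (cell death). Signals were quantified by flow cytometry against DMSO-treated cells.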
On the technique in general: Flow cytometry measures light scatter and fluorescence of single cells or particles in a stream.

For data set [5], the target named is DNA (cytosine-5)-methyltransferase 1 (Homo sapiens) (UniProt P26358). Description: Binding affinity to DNMT1 in human MCF7 cells at 10 uM preincubated for 1 hr post RG108, 1149 and (S)-Methyl 2-(2,5-dioxo-2,5-dihydro-1H-pyrrol-1-yl)-3-(4-(5-phenyl-2H-tetrazol-2-yl)phenyl)propanoate treatment followed by CuAAC click chemistry application measured after 2 hrs by gel fluorescence scanning assay. Type of data set: cell-based. An outline of the steps: as §1
Sequence of DNA (cytosine-5)-methyltransferase 1 (Homo sapiens) (P26358 whole entry): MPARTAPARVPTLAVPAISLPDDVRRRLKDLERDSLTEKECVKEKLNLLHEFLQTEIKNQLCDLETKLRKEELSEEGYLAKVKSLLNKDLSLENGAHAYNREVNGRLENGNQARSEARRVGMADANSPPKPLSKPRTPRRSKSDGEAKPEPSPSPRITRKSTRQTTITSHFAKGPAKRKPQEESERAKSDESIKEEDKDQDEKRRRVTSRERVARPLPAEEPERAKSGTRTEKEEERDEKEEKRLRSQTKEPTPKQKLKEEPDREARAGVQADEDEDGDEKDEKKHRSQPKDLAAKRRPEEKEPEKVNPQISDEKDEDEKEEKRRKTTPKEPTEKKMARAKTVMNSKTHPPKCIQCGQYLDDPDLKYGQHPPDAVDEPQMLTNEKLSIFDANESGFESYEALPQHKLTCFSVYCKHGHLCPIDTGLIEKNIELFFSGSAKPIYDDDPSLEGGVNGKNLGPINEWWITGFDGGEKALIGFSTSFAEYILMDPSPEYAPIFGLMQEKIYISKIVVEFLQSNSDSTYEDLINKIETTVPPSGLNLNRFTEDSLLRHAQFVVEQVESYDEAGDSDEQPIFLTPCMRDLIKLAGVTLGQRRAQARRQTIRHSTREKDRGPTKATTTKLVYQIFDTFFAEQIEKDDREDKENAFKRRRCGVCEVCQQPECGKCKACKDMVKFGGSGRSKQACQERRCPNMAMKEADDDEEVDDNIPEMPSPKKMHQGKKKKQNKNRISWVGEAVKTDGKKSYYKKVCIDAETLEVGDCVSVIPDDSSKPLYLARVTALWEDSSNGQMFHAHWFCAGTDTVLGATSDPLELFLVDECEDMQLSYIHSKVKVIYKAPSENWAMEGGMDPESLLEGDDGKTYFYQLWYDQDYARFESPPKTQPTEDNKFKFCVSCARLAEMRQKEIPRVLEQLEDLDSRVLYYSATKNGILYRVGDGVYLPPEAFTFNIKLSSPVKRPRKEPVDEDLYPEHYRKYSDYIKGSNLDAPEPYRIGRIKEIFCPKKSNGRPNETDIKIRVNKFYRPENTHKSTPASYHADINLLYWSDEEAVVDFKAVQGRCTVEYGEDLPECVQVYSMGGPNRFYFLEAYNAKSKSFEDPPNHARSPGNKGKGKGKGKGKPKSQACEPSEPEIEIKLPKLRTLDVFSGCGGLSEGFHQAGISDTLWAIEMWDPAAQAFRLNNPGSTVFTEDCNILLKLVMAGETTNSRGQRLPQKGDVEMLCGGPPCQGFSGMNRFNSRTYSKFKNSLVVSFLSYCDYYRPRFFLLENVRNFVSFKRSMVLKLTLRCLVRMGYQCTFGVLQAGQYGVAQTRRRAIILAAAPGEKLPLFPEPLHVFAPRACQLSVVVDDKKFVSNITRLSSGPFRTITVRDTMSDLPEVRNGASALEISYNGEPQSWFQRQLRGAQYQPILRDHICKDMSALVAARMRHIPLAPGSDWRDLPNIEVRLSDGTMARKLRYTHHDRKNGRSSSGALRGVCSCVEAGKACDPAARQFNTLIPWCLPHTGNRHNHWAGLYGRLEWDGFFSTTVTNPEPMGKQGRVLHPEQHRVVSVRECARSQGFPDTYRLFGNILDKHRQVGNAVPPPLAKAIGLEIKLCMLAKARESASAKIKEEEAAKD

Data set [6] shares this target. Description: Inhibition of recombinant DNMT1 (unknown origin) after 90 mins by fluorescence assay.
The target is the same in data set [7]. Description: Competitive inhibition of DNMT1 in (S)-Methyl 2-(2,5-dioxo-2,5-dihydro-1H-pyrrol-1-yl)-3-(5-(prop-2-yn-1-yloxy)-1H-indol-3-yl)propanoate labeled human MCF7 cells at 50 to 500 uM preincubated for 1 hr followed by cell labeling for 1 hr and clicked with TER-biotin-N3 for 2 hrs and pull down by Western blot analysis. Type of data set: cell-based. An outline of the steps:
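Mammalian cells pretreated with competitor at 50, 100 or 500 µM. Their lysates were then labelled with 10 µM alkyne probe for 1 h at room temperature and clicked for 2 h with TER-Biotin-N3. DNMT1 (~183 kDa) was detected by pull-down and western blot, with DMSO as the negative control.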

Data set [8] has the same target. Description: Competitive inhibition of DNMT1 in (S)-Methyl 2-(2,5-dioxo-2,5-dihydro-1H-pyrrol-1-yl)-3-(5-(prop-2-yn-1-yloxy)-1H-indol-3-yl)propanoate labeled human MCF7 cells at 100 uM preincubated for 1 hr followed by cell labeling for 30 mins and clicked with TER-PEG-N3 measured after 2 hrs by Hoechst 33342 staining-based immunofluorescence assay. An outline of the steps:
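Live MCF-7 cells pretreated with competitor at 100 µM for 1 h, then given 5 µM alkyne probe for 30 min in the incubator. Cells were fixed (3.7% formaldehyde), permeabilised (0.1% Triton X-100), clicked with TER-PEG-N3, immunostained with anti-DNMT1 and Hoechst-stained. Imaging was by fluorescence microscopy in four channels (bright-field, probe, IF, nuclear).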

In data set [9] the test system is MCF7. Description: Induction of apoptosis in human MCF7 cells assessed as dead cells at 10 uM after 6 hrs by FITC-Annexin V/propidium iodide staining-based FACS analysis relative to control. The format is functional. An outline of the steps:
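Live MCF-7 cells treated with compound at 10 µM, then stained with FITC-Annexin V (apoptotic cells) and propidium iodide (dead cells). Signals quantified by flow cytometry and read from histograms.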

Take `C#CCOc1ccc2[nH]cc(C[C@@H](C(=O)OC)N3C(=O)C=CC3=O)c2c1`: the result in [1] was Active. Moreover, the Drug uptake entry in data set [2] is “Active”. Besides, in the data set on MCF7 [3], the “growth inhibition (GI)” value is “Dose-dependent effect” and the GI50 was 0.29 µM. Also, the Activity with MCF7 [4] is reported as 61%. Also, the result in data set [5] was inactive.
In the case of `COC(=O)[C@H](Cc1ccc(-n2nnc(-c3ccc(OC)cc3)n2)cc1)N1C(=O)C=CC1=O`, in the data set with MCF7 [3], the “growth inhibition (GI)” value was “Dose-dependent effect” and the GI50 stood at 0.87 µM. Moreover, in data set [6], the inhibition entry was “Active”.
The corresponding values for `COC(=O)[C@H](Cc1ccc(-n2nnc(-c3ccc(C(F)(F)F)cc3)n2)cc1)N1C(=O)C=CC1=O` are “Dose-dependent effect”, 1.77 µM and “Active”.
Consider `COC(=O)[C@H](Cc1ccc(-n2nnc(-c3cc(F)cc(F)c3)n2)cc1)N1C(=O)C=CC1=O`, for which, in the data set on MCF7 [3], the “growth inhibition (GI)” value is “Dose-dependent effect” and the GI50 amounted to 1.1 µM. In addition, the inhibition entry in [6] is “Active”.
Take `COC(=O)[C@H](Cc1ccc(-n2nnc(-c3ccc(F)cc3)n2)cc1)N1C(=O)C=CC1=O`: in the data set on MCF7 [3], the “growth inhibition (GI)” value is “Dose-dependent effect” and halving of growth (GI50) required 1.16 µM. The inhibition entry in [6] was “Active”.
On to `COC(=O)[C@H](Cc1ccc(-n2nnc(-c3cc(C)cc(C)c3)n2)cc1)N1C(=O)C=CC1=O`, for which, in the data set on MCF7 [3], the “growth inhibition (GI)” value was “Dose-dependent effect” and the GI50 stood at 0.78 µM. For the same compound, in data set [6], the inhibition entry was “Active”.
The corresponding values for `COC(=O)[C@H](Cc1ccc(-n2nnc(-c3ccc(OC(F)F)cc3)n2)cc1)N1C(=O)C=CC1=O` are “Dose-dependent effect”, 0.73 µM and “Active”.
As for `COC(=O)[C@H](Cc1ccc(-n2nnc(-c3ccc(N(C)C)cc3)n2)cc1)N1C(=O)C=CC1=O`, in the data set on MCF7 [3], the “growth inhibition (GI)” value was “Dose-dependent effect” and the GI50 was determined as 1.08 µM. The inhibition entry in [6] is “Active”.
As to `O=C(O)[C@H](Cc1c[nH]c2ccccc12)N1C(=O)C=CC1=O`, the GI50 with MCF7 [3] was determined as 7.31 µM. In addition, the inhibition result in data set [6], in [7] and in data set [8] was “Active” throughout.
With `CCCCCCOc1ccc(-c2nnn(-c3ccc(C[C@@H](C(=O)OC)N4C(=O)C=CC4=O)cc3)n2)cc1`, in the data set on MCF7 [3], the “growth inhibition (GI)” value is “Dose-dependent effect” and growth was halved (GI50) at 6.15 µM. In addition, the inhibition result in [6] is “Active”.
Take `COC(=O)[C@H](Cc1ccc(-n2nnc(-c3ccncc3)n2)cc1)N1C(=O)C=CC1=O`: in the data set on MCF7 [3], the “growth inhibition (GI)” value is “Dose-dependent effect” and the GI50 stood at 1.86 µM. The inhibition result in data set [6] is “Active”.
The like results for `COC(=O)[C@H](Cc1ccc(-n2nnc(-c3cccc4ccccc34)n2)cc1)N1C(=O)C=CC1=O` were, in that order, “Dose-dependent effect”, 0.48 µM and “Active”.
The corresponding values for `COC(=O)[C@H](Cc1ccc(-n2nnc(-c3ccc(C(C)C)cc3)n2)cc1)N1C(=O)C=CC1=O` are “Dose-dependent effect”, 0.38 µM and “Active”.
Turning to `O=C(O)[C@H](Cc1c[nH]c2ccccc12)N1C(=O)c2ccccc2C1=O`, the result with MCF7 [9] and in the data set with MCF7 [4] was Active. Besides, the GI50 with MCF7 [3] came out at 128 µM. For the same compound, the inhibition entry in [6], in [7] and in [8] was “Active” in each case.
Regarding `COC(=O)[C@H](Cc1ccc(-n2nnc(-c3ccccc3)n2)cc1)N1C(=O)C=CC1=O`, the outcome with MCF7 [9] and in the data set with MCF7 [4] was Active. In addition, the “growth inhibition (GI)” value with MCF7 [3] was “Dose-dependent effect”. In the data set with MCF7 [3], this compound yielded a GI50 of 0.3 µM. The inhibition entry in data set [6], in [7] and in [8] was “Active” each time.

For the origin of these results see ChEMBL document CHEMBL3425419, “Developing new chemical tools for DNA methyltransferase 1 (DNMT 1): a small-molecule activity-based probe and novel tetrazole-containing inhibitors” (Bioorg Med Chem, 2015).
